Compounds with a hit are over-represented: about 1.4% of the library has one in this group of screens.
DTT redox prof – compounds producing H2O2 with reducing agent – biochemical, NIH compound library profiling, artefact control for MLSCN library redox annotation, primary screen; DTT-dependent redox cycling H2O2, phenol red/HRP absorbance; 100% = 100 µM peroxide control, 0% = buffer; activation, % at 10 µM; 0.03% of 200,000 active; AID 878;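 active = activation of at least 50% relative to the plate's high and low controls in the primary single-dose screen; inactive = activation below 50%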;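 note: compound incubated with DTT at 0.8 mM final as the reducing agent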
UBC9 SUMO inh – SUMOylation inhibition; P63279; HTRF SUMOylation assay, SAE1/SAE2 + UBC9, in vitro; inhibition, % at 35 µM; 0.36% of 290,000 active; AID 2006; in the data active = inhibition above about 50%, passing the limit was not always enough; inconclusive = no clear call, values can overlap the other calls
GSTO1 counter – counter-screen for RBBP9 inhibitors: inhibitors of human GSTO1; recombinant GSTO1, activity-based probe fluorescence polarization; inhibition, % at 5.96 µM; 1.1% of 300,000 active; AID 1974;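 active = inhibition above the campaign mean inhibition plus 3 SD, cut at about 35% in these data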;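 note: 0% = GSTO1-1 with DMSO and 100% = wells lacking GSTO1-1 enzyme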
HKDC1 inhibitor – blocks human hexokinase HKDC1 activity | Q2TB90 | recombinant HKDC1, G6PDH/diaphorase resazurin coupled fluorescence | inhibition, % at 20 µM | 0.16% of 340,000 active;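 active = inhibition above about 35% when tested at 20 µM, limit read from the data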;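 note: plate controls were DMSO wells with enzyme for no effect and DMSO wells lacking enzyme for full effect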
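Test system: recombinant HKDC1 (HK5) hexokinase enzyme, produced in-house / Doses: 20 µM test compound, 1% DMSO / Timing: 90 min, room temperature / Detection: G6PDH/diaphorase-coupled fluorescence, 1 mM NADP, 100 µM resazurin, 525/613 nm / Control set: DMSO wells with and without enzyme mix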
Apaf-1 inh – human Apaf-1 inhibition; reconstituted apoptosome caspase-3 activity, DEVD-Rh110 fluorescence; inhibition, % at 20 µM; 0.71% of 330,000 active; O14727; active = inhibition of at least 40% at 20 µM;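 note: plate controls were DMSO wells for no effect and DEVD-CHO caspase inhibitor wells for full effect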
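Material: reconstituted apoptosome with Apaf-1, cytochrome c, caspase-9, procaspase-3, dATP. Technique: Rh110 fluorescence intensity. Buffer or medium: pH 7.5 Hepes buffer with CHAPS, BSA, DTT. Times: 30 min plus 50 min, RT.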
GSTO1 inh conf – confirmation of human GSTO1 inhibitors; shares compounds with GSTO1 counter; recombinant GSTO1, probe fluorescence polarization; inhibition, % at 5.96 µM; 54% of 2,400 active; AID 2176;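 active = inhibition above the primary screen's cutoff, its mean inhibition plus 3 SD, cut at about 35% in these data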;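 note: loss of polarization as inhibitors block binding of rhodamine sulfonate ester activity probe; 0% = GSTO1 with DMSO and 100% = wells lacking GSTO1 enzyme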
GSTO1 ABPP inh – blocks recombinant human glutathione S-transferase omega 1; shares compounds with GSTO1 counter; recombinant GSTO1, gel ABPP SE-Rh probe fluorescence; inhibition, % at 1 µM; 30% of 130 active;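 active = inhibition of the enzyme GSTO1 above about 75%, limit read from the data; inactive = inhibition below that limit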
Numbers without * were called inactive.

Results for COc1ccc(C(=O)NC2CCN(C(=O)NCc3ccccc3)CC2)cc1 ?
UBC9 SUMO inh: 18; GSTO1 counter: 4; HKDC1 inhibitor: -4; Apaf-1 inh: 4

Results for Cn1c(=O)c2ccccc2n2c(CCl)nnc12 ?
UBC9 SUMO inh: 13; GSTO1 counter: 80*; HKDC1 inhibitor: 6; Apaf-1 inh: 9; GSTO1 inh conf: 86*; GSTO1 ABPP inh: 49

What do the screens show for `CC1=NN(c2ccc(Cl)cc2)C(=O)C1C(c1cccc(O)c1)c1c(C)[nH]n(-c2ccc(Cl)cc2)c1=O` (configuration not stated)?
DTT redox prof: 0; GSTO1 counter: 66*; HKDC1 inhibitor: 20; Apaf-1 inh: 85*; GSTO1 inh conf: 56*

What do the screens show for `COC(=O)CCCC1=CC2=C(c3ccccc3)C(=O)C(C)(OC(=O)C3CCCC3)C(=O)C2=CN1Cc1ccco1` (configuration not stated)?
UBC9 SUMO inh: 20; GSTO1 counter: 21; HKDC1 inhibitor: 9; Apaf-1 inh: 17

Results for Cc1csc(Cn2c(CN(C)C)nc3ccccc3c2=O)n1 ?
DTT redox prof: 1; UBC9 SUMO inh: 10; GSTO1 counter: 43*; HKDC1 inhibitor: -4; Apaf-1 inh: 24; GSTO1 inh conf: 4

Results for NC(=O)c1cc(N)ccc1N1CCCC1 ?
DTT redox prof: 0; UBC9 SUMO inh: 19; GSTO1 counter: 51*; HKDC1 inhibitor: 17; Apaf-1 inh: 44*; GSTO1 inh conf: 5

What do the screens show for `N#CC(=C=[N-])c1nc2ccccc2nc1-[n+]1ccccc1`?
DTT redox prof: -1; UBC9 SUMO inh: 18; GSTO1 counter: 64*; HKDC1 inhibitor: -1; Apaf-1 inh: -13; GSTO1 inh conf: 37*

Results for CC1CN(C(=O)c2ccc(NS(=O)(=O)c3ccc(F)cc3)cc2)CC(C)O1 (configuration not stated) ?
UBC9 SUMO inh: 17; GSTO1 counter: -4; HKDC1 inhibitor: -2; Apaf-1 inh: 5

Results for O=S(=O)(c1ccc2ccccc2c1)N(CC1CO1)c1ccccc1 (configuration not stated) ?
DTT redox prof: -1; UBC9 SUMO inh: 6; GSTO1 counter: 70*; HKDC1 inhibitor: -3; Apaf-1 inh: 12; GSTO1 inh conf: 92*; GSTO1 ABPP inh: 26

Results for O=C(Nc1ccccn1)c1ccc(Cl)c(S(=O)(=O)N2CCOCC2)c1 ?
UBC9 SUMO inh: 13; GSTO1 counter: -3; HKDC1 inhibitor: -8; Apaf-1 inh: 4

Results for COc1ccc(C2CC(=O)N(C)c3ccccc3S2)cc1 (configuration not stated) ?
DTT redox prof: -1; UBC9 SUMO inh: 9; GSTO1 counter: 47*; HKDC1 inhibitor: -5; Apaf-1 inh: 1; GSTO1 inh conf: 2

How did CN(C)c1ccc(N2CN=C3SCC(=O)N3C2)cc1 do in these assays?
DTT redox prof: 0; UBC9 SUMO inh: -40; GSTO1 counter: 72*; HKDC1 inhibitor: 7; Apaf-1 inh: 26; GSTO1 inh conf: 4

What do the screens show for `Cc1ccc(C(=O)CSc2nnnn2C(C)C)c(C)c1`?
DTT redox prof: 2; UBC9 SUMO inh: 8; GSTO1 counter: 39*; HKDC1 inhibitor: -1; Apaf-1 inh: 11; GSTO1 inh conf: 38*

What do the screens show for `CC1(OC(=O)C2CCCC2)C(=O)C=C2C=C(c3ccsc3)N(C3CC3)C=C2C1=O` (configuration not stated)?
UBC9 SUMO inh: 10; GSTO1 counter: 47*; HKDC1 inhibitor: 21; Apaf-1 inh: 37; GSTO1 inh conf: 4

Results for Cc1cc(N)ccc1N1CCCC1 ?
DTT redox prof: 2; UBC9 SUMO inh: 41; GSTO1 counter: 73*; HKDC1 inhibitor: 15; Apaf-1 inh: 65*; GSTO1 inh conf: 6

What do the screens show for `CCOc1ccc(CN(C)C(=O)CCl)cc1`?
DTT redox prof: 0; UBC9 SUMO inh: 18; GSTO1 counter: 81*; HKDC1 inhibitor: 1; Apaf-1 inh: 6; GSTO1 inh conf: 98*; GSTO1 ABPP inh: 71

Results for Nc1ncnc2c1ncn2[C@@H]1O[C@H](CNC(=O)[C@@H](N)COCc2ccccc2)[C@@H](O)[C@H]1O ?
HKDC1 inhibitor: 7; Apaf-1 inh: 1

How did CCOc1cc(/C=C2\C(=O)N(CCc3ccc(OC)c(OC)c3)C(C)=C2C(=O)OC)ccc1O do in these assays?
DTT redox prof: 0; UBC9 SUMO inh: 4; GSTO1 counter: 43*; HKDC1 inhibitor: 12; Apaf-1 inh: 11; GSTO1 inh conf: -2

Results for N#C/C(=C\c1c(F)cccc1Cl)C(=O)NC1CC1 ?
UBC9 SUMO inh: 2; GSTO1 counter: -1; HKDC1 inhibitor: 7; Apaf-1 inh: 9

What do the screens show for `CN1C(=O)CC(c2ccco2)Sc2ccccc21` (configuration not stated)?
DTT redox prof: -2; UBC9 SUMO inh: 12; GSTO1 counter: -5; HKDC1 inhibitor: -4; Apaf-1 inh: -17

What do the screens show for `Cc1ccc(C(=O)NCC(=O)NCC(c2cccs2)N2CCOCC2)cc1` (configuration not stated)?
HKDC1 inhibitor: -4; Apaf-1 inh: 40

What do the screens show for `C=CCOc1ccc(C2NC(=S)NC3=C2CCc2ccccc23)cc1` (configuration not stated)?
UBC9 SUMO inh: 4; GSTO1 counter: 8; HKDC1 inhibitor: 22; Apaf-1 inh: 1

Results for CC(=O)OCC1=C(C(=O)O)N2C(=O)[C@@H](NC(=O)Cc3ccccc3)[C@H]2SC1 ?
HKDC1 inhibitor: 3

How did COc1ccc(CCn2c(NN)nc3c2c(=O)[nH]c(=O)n3C)cc1 do in these assays?
UBC9 SUMO inh: 2; GSTO1 counter: 41*; HKDC1 inhibitor: 3; Apaf-1 inh: -32; GSTO1 inh conf: 8

Results for CC(Sc1nc2ncc(Cl)cc2[nH]1)C(=O)c1c(N)n(C)c(=O)n(C)c1=O (configuration not stated) ?
GSTO1 counter: 74*; HKDC1 inhibitor: 4; Apaf-1 inh: -1; GSTO1 inh conf: 6

How did Cc1ccc(S(=O)(=O)CCC(=O)OCC(=O)Nc2cc(F)ccc2C)cc1 do in these assays?
GSTO1 counter: 5; HKDC1 inhibitor: 1; Apaf-1 inh: 9

What do the screens show for `O=[N+]([O-])c1ccccc1S(=O)(=O)Nc1ccc2c(c1)OCCO2`?
UBC9 SUMO inh: 5; HKDC1 inhibitor: 2; Apaf-1 inh: -3

How did Clc1ccc(-c2nnc(SCc3nc(-c4ccccc4)no3)o2)cc1 do in these assays?
DTT redox prof: -2; UBC9 SUMO inh: 2; GSTO1 counter: 40*; HKDC1 inhibitor: 4; Apaf-1 inh: 15; GSTO1 inh conf: 46*

How did CCn1c(=O)oc2cc(NC(=O)CCl)ccc21 do in these assays?
DTT redox prof: 0; UBC9 SUMO inh: 7; GSTO1 counter: 88*; HKDC1 inhibitor: -4; Apaf-1 inh: -4; GSTO1 inh conf: 92*

Bioassay records (PubChem BioAssay)
